Six compounds from ChEMBL document CHEMBL1124947, “Cationic antiprotozoal drugs. Trypanocidal activity of 2-(4'-formylphenyl)imidazo[1,2-a]pyridinium guanylhydrazones and related derivatives of quaternary heteroaromatic compounds” (J Med Chem, 1990) can be followed below.

Type in all cases: functional
Test [1] deals with Mus musculus. Briefly: Trypanocidal Activity at I.C.E. value 0.24 when administered perorally.
Test [2] deals with Mus musculus. Kind of test: Trypanocidal Activity at I.C.E. value 0.75 when administered subcutaneously. Put shortly: (§1)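 Mice, in groups of five per dose, were given a standard inoculum of blood-stage T. rhodesiense that is lethal to all untreated controls, then dosed subcutaneously. Usually 11 dose levels were used (2^n × 0.42 mg/kg).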
The test system of test [3] is Mus musculus. Kind of test: Trypanocidal Activity at I.C.E. value 0.72 when administered subcutaneously. Put shortly:
as §1

Test [4] relates to Mus musculus. Kind of test: Trypanocidal Activity at I.C.E. value 0.70 when administered perorally.
The test system of test [5] is Mus musculus. Briefly: Trypanocidal Activity at I.C.E. value 0.54 when administered subcutaneously. The essentials: (§2)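 Blood-stage T. rhodesiense infection came from a standard inoculum lethal to all untreated mice. Drug was given by subcutaneous injection to groups of five mice. Survival beyond 30 days counted as cure. […] Sub-curative doses scored 0, and data were normalized at each dose.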

Test [6] relates to Mus musculus. Briefly: Trypanocidal Activity at I.C.E. value 0.56 when administered subcutaneously. Put shortly:
as §1

Test [7] deals with Trypanosoma brucei rhodesiense. Briefly: In Vitro measurement of inhibition of thymidine uptake in cell culture of Trypanosoma rhodesiense. Conditions: read-out: ID50 (the source's name). The essentials: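 Parasites harvested from infected rats and incubated 3 h across a drug concentration series, usually 0.1–100 µg/mL. Incorporation of radiolabeled thymidine measured. ID50 is the concentration (µg/mL) producing 50% inhibition.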

The test system of test [8] is Trypanosoma brucei rhodesiense. Kind of test: In Vitro measurement of inhibition of leucine uptake in cell culture of Trypanosoma rhodesiense. Conditions: read-out: ID50 (the source's name). The essentials:
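Trypanosomes harvested from infected rats, cultured 3 h with several concentrations of drug, usually 0.1–100 µg/mL. Radiolabeled L-leucine uptake measured. ID50 is the concentration in µg/mL giving 50% inhibition of incorporation.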

In test [9] the test system is Mus musculus. Briefly: Trypanocidal Activity at I.C.E. value 0.52 when administered subcutaneously. Put shortly:
as §2

The subject of test [10] is Mus musculus. Briefly: Trypanocidal Activity at I.C.E. value 0.60 when administered perorally.
Test [11] deals with Mus musculus. Briefly: Trypanocidal Activity at I.C.E. value 0.27 when administered perorally.
Test [12] deals with Mus musculus. Kind of test: Trypanocidal Activity at I.C.E. value 0.92 when administered subcutaneously. Put shortly: as §1

Take `Br.Cc1cccc2n1cc(COc1ccc(/C=N/NC(=N)N3CCCC3)cc1)[n+]2C.[Br-]`: the CD50 in test [1] is 53 mg/kg; in test [2], 0.4 mg/kg.

Compound `Br.C[n+]1c(/C=C/c2ccc(/C=N/NC(=N)NO)cc2)cn2ccccc21.[Br-]` showed a CD50 in [3] of 0.2 mg/kg.

`Br.C[n+]1c(-c2ccc(/C=N/NC(=N)N3CCCC3)cc2)cn2ccsc21.[Br-]`: the CD50 in test [4] is 3.3 mg/kg; in [5], 0.1 mg/kg.

With `CN(C)C(=N)N/N=C/c1ccc(-c2cn3ccsc3[n+]2C)cc1.I.[I-]`, the CD50 in [6] was found to be 0.2 mg/kg. The IC50 in test [7] and in test [8] was 1 µg/mL each time.

On to `CNC(=N)N/N=C/c1ccc(-c2cn3ccsc3[n+]2C)cc1.I.[I-]`, for which the CD50 in test [9] is 0.4 mg/kg; in test [10] it was 6.6 mg/kg. Besides, the IC50 in test [7] was 1.5 µg/mL; in test [8], 1.2 µg/mL.

For the compound `Br.CCCSc1ccc2n(c1)cc(-c1ccc(/C=N/NC(=N)N)cc1)[n+]2C.[Br-]`, the CD50 worked out at 26 mg/kg in [11] and 0.2 mg/kg in [12].
